Data: article PMC4519694 (Nature neuroscience, 2015)
Blank lines part the entries; values can stand above or below the compound they belong to. Peptide text beside a SMILES is read from it.

Legend:
[1] = system: AMPA receptor subunit GluR1 (Ser845); assay: Phospho-Ser845 GluR1 in striatal slices; type: cell-based, mouse; conditions: 50 µM roscovitine, n = 3-6
How it was run: (§1)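 Acute mouse striatal slices were exposed to test compound and analysed by quantitative immunoblotting. Phospho-specific signals were normalized to the corresponding total-protein blots, and loading to β-actin, GAPDH and/or coomassie staining. Values are mean ± s.e.m.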

DARPP-32 (Thr34) = assay: Phospho-Thr34 DARPP-32 in striatal slices; type: cell-based, mouse; conditions: 50 µM roscovitine, n = 3-6
How it was run: as §1

cAMP in striatal slices = assay: cAMP level in striatal slices; type: cell-based, mouse
CREB (Ser133) = assay: Phospho-Ser133 CREB in striatal slices; type: cell-based, mouse; conditions: 50 µM roscovitine, n = 3-6
How it was run: (§2)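 Acute mouse striatal slices, drug-treated, analysed by quantitative immunoblot. Phospho-specific signals normalized to the matching total-protein blot; loading normalized to β-actin, GAPDH and/or Coomassie. The PDE4 PKA-site antibody was an affinity-purified polyclonal, phosphorylation state-specific. Mean ± s.e.m.; t-test or ANOVA with Bonferroni post hoc.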

PDE = PDE activity in striatal lysates; type: biochemical, mouse; conditions: n = 4 slices
synapsin (Ser9) = assay: Phospho-Ser9 synapsin in striatal slices; type: cell-based, mouse; conditions: 50 µM roscovitine, n = 3-6
How it was run: as §2

PDE4 (PKA site) = assay: PDE4 phosphorylation at the PKA site in striatal slices; type: cell-based, mouse
How it was run: as §2

humans = conditions: ref [35]–[37]; cited from earlier work
animals = conditions: ref [35]–[37]; cited from earlier work
PDE4 = conditions: ref [35]–[37]; cited from earlier work
[2] = target: PDE4B1 phosphorylation by Cdk5 (Homo sapiens, UniProt Q00535); assay: In vitro Cdk5-dependent phosphorylation of PDE4; type: biochemical, rat
PDE4B1 phosphorylation by Cdk5, sequence (Q00535 whole entry): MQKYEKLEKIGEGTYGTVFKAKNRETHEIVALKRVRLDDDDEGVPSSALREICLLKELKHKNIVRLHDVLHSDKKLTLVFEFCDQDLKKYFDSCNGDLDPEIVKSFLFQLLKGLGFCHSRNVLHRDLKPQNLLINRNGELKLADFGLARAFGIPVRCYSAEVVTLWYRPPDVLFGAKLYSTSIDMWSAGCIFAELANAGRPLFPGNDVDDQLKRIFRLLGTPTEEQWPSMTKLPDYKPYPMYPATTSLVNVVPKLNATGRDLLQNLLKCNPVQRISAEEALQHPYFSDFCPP
PDE4B1 phosphorylation by Cdk5, sequence (Q15078 99-307 partner limits assumed): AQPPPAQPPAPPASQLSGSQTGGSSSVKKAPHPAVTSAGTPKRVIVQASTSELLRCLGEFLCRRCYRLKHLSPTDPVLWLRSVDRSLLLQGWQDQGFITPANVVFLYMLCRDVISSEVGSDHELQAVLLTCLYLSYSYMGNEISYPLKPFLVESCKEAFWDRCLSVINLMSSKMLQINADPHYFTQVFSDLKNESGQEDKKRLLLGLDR

PDE4B1 (PKA site) = assay: PKA-mediated PDE4 phosphorylation in PC12 cells; type: cell-based; conditions: FSK 10 µM, n = 8 reactions, WT vs S145A at 3 min *P = 0.0241, at 15 min ***P < 0.0001
mice = assay: Forced swim test; type: in vivo, mouse; conditions: infusion into NAc, two-trial FST, n = 5-7 (Supplementary Fig. 12c)
How it was run: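 Bilateral stereotaxic infusion into NAc under isoflurane (AP +1.50 mm from bregma, ML ±1.4 mm, DV −3.90 mm), 1 µl per hemisphere of peptide (115 µM) or PKA inhibitor (45 µM). Testing followed 90 min after peptide or 45 min after inhibitor. Mice aged 10–12 weeks swam in a glass cylinder of 25°C water for 10 min, then 8 min 24 h later. Two researchers, blind to treatment, scored immobility at 2–6 min.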

NMDA receptor = NMDA receptor current, whole-cell recording in striatal neurons; type: cell-based, mouse; conditions: D-APV 50 µM; NMDA 100 µM; -70 mV

- phosphorylation of GluR1 (Ser845) [1]: increased phosphorylation
- cAMP level (cAMP in striatal slices; Ros, n = 3 slices, *P = 0.0216): increase cAMP to similar levels
Compound: CC[C@H](CO)Nc1nc(NCc2ccccc2)c2ncn(C(C)C)c2n1 [roscovitine]
- phosphorylation of DARPP-32 (Thr34) (DARPP-32 (Thr34)): increased phosphorylation
- PKA-dependent phosphorylation of CREB (Ser133) (CREB (Ser133)): induced PKA-dependent phosphorylation
- PDE activity (PDE; roscovitine 10 µM, *P = 0.011): attenuates PDE activity
- PDE activity (PDE; roscovitine 50 µM, **P = 0.0037): attenuates PDE activity
- PKA-dependent phosphorylation of synapsin (Ser9) (synapsin (Ser9)): induced PKA-dependent phosphorylation

- cAMP level (cAMP in striatal slices; SKF81297 (1 µM, 10 min unless stated otherwise), n = 4 slices, **P = 0.0030): increase cAMP to similar levels
Compound: Oc1cc2c(c(Cl)c1O)CCNCC2c1ccccc1 (centres unmarked) [SKF81297]

Compound: CCNC(=O)[C@H]1O[C@@H](n2cnc3c(N)nc(NCCc4ccc(CCC(=O)O)cc4)nc32)[C@H](O)[C@@H]1O [CGS21680]
- PKA-mediated PDE4 phosphorylation in response to CGS21680 (PDE4 (PKA site); 5 µM, 2 min, Cdk5 cKO striatum, n = 4 slices from 2 mice, WT CGS vs cKO CGS *P = 0.0354): Loss of PKA-mediated PDE4 phosphorylation

Compound: COc1ccc(C2CNC(=O)C2)cc1OC1CCCC1 (centres unmarked) [rolipram, 4-[3-(cyclopenotoxyl)-4-methoxyphenyl]-2-pyrrolidone]
- antidepressant activity (humans): have antidepressant activity in humans
- behavioral responses to stressors (animals): affect behavioral responses to stressors in animals
- cAMP (PDE4): elevate cAMP

Compound: CC[C@H](C)[C@H](NC(=O)[C@H](CCCCN)NC(=O)[C@@H](NC(=O)[C@H](CCC(N)=O)NC(=O)[C@@H](N)CCCNC(=N)N)[C@@H](C)CC)C(=O)N[C@@H](Cc1c[nH]c2ccccc12)C(=O)N[C@@H](Cc1ccccc1)C(=O)N[C@@H](CCC(N)=O)C(=O)N[C@@H](CC(N)=O)C(=O)N[C@@H](CCCNC(=N)N)C(=O)N[C@@H](CCCNC(=N)N)C(=O)N[C@@H](CCSC)C(=O)N[C@@H](CCCCN)C(=O)N[C@@H](Cc1c[nH]c2ccccc12)C(=O)N[C@@H](CCCCN)C(=O)N[C@@H](CCCCN)C(=O)N[C@@H](CCC(=O)O)C(=O)N[C@@H](CO)C(=O)N[C@@H](Cc1ccccc1)C(=O)N[C@@H](CC(C)C)C(=O)N[C@@H](Cc1ccc(O)cc1)C(=O)N[C@@H](CCCNC(=N)N)C(=O)N[C@@H](CO)C(=O)N[C@@H](CC(=O)O)C(=O)N[C@@H](CO)C(=O)N[C@@H](CC(=O)O)C(=O)N[C@@H](Cc1ccc(O)cc1)C(=O)N[C@@H](CC(=O)O)C(=O)N[C@@H](CC(C)C)C(=O)N[C@@H](CO)C(=O)N1CCC[C@H]1C(=O)N[C@@H](CCCCN)C(=O)N[C@@H](C)C(=O)N[C@@H](CCSC)C(=O)O [PDE4-siP] (H-RQIKIWFQNRRMKWKKESFLYRSDSDYDLSPKAM-OH)
- IC50 [2]: 13 µM

Compound: C=C[C@@]1(C)CC(=O)[C@]2(O)[C@@]3(C)[C@@H](O)CCC(C)(C)[C@@H]3[C@H](O)[C@H](OC(C)=O)[C@@]2(C)O1 [forskolin]
- PKA-mediated PDE4 phosphorylation after forskolin, S145A PDE4B1 versus WT (PDE4B1 (PKA site)): reduced PKA-mediated PDE4 phosphorylation
- PDE4 phosphorylation by PKA (PDE4 (PKA site); striatal slices (Supplementary Fig. 1e)): increased PDE4 phosphorylation by PKA

Compound: RRRRRRR- ESFLYRSDSDYDLSPKAM [poly-arginine tagged PDE4 peptide]
- FST performance (mice): analogical effect on FST performance

Compound: N[C@H](CCCP(=O)(O)O)C(=O)O [D-APV]
- NMDA-evoked current (NMDA receptor): blocked
